From ChEMBL document CHEMBL4364271, “Unveiling the Importance of Amide Protons in CSP:ComD Interactions in Streptococcus pneumoniae” (ACS Med Chem Lett, 2019) come the findings set out here.

Data set [1] concerns Streptococcus pneumoniae D39. Kind of data set: Agonist activity at ComD1 receptor in Streptococcus pneumoniae D39 harboring pcomX/lacZ reporter gene at 10 uM incubated for 30 mins by ONPG based beta-galactosidase assay relative to native CSP1. The procedure, abridged: (§1)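 Single-dose screen of synthetic peptide at 10 μM in wild-type reporter strains (D39 for ComD1, TIGR4 for ComD2) producing their own CSP and carrying lacZ under the comX promoter. β-gal activity in Miller units normalized to native CSP (CSP1 or CSP2, 100%); DMSO 0%. Triplicates over three separate trials.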

Data set [2] concerns Streptococcus pneumoniae D39. Kind of data set: Antagonist activity at ComD1 receptor in Streptococcus pneumoniae D39 harboring pcomX/lacZ reporter gene assessed as inhibiton of CSP1-stimulated maximum signal at 10 uM preincubated for 30 mins followed by 50 nM CSP1 addition by ONPG based beta-galactosidase assay relative to native CSP1. The procedure, abridged: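 Inhibition screen: peptides at 10 μM against CSP1 50 nM (D39, ComD1) or CSP2 250 nM (TIGR4, ComD2), in comX-lacZ reporter strains. β-gal Miller units normalized to CSP alone (100%) and DMSO (0%). Triplicates over three separate trials.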
Background: Reporter assays use an easily measured gene product as a stand-in for the process of interest.

Data set [3] in a line: Agonist activity at ComD2 receptor in Streptococcus pneumoniae TIGR4 harboring pcomX/lacZ reporter gene incubated for 30 mins by ONPG based beta-galactosidase assay. The procedure, abridged:
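Dose-response in wild-type lacZ reporter strains (comX promoter; D39 for ComD1, TIGR4 for ComD2) producing native CSP. Peptides tested over a range of concentrations. β-gal read-out (Miller units) normalized to native CSP. EC50 reported with 95% confidence interval.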

Data set [4] in a line: Solubility of the compound in ammonium carbonate solution at pH 8. Type of data set: physicochemical. The note with it: buffer.
The subject of data set [5] is Streptococcus pneumoniae TIGR4. Description: Agonist activity at ComD2 receptor in Streptococcus pneumoniae TIGR4 harboring pcomX/lacZ reporter gene at 10 uM incubated for 30 mins by ONPG based beta-galactosidase assay relative to native CSP2. The procedure, abridged: as §1

The source made the active and inactive calls. The rule behind the calls is not given here. Non-standard residues stand in square brackets, D forms with d. Residues, ends and D or L forms follow the SMILES beside them. NMeR = CN[C@@H](CCCNC(=N)N)C(=O)O; NMeF = CN[C@@H](Cc1ccccc1)C(=O)O; NMeI = CC[C@H](C)[C@H](NC)C(=O)O; NMeE = CN[C@@H](CCC(=O)O)C(=O)O; NMeD = CN[C@@H](CC(=O)O)C(=O)O; NMeL = CN[C@@H](CC(C)C)C(=O)O; NMeM = CN[C@@H](CCSC)C(=O)O Some results are limits rather than exact numbers.

As for `CC[C@H](C)[C@H](NC(=O)[C@H](CCCNC(=N)N)NC(=O)[C@H](CCSC)NC(=O)[C@@H](N)CCC(=O)O)C(=O)N[C@@H](CO)C(=O)N[C@@H](CCCNC(=N)N)C(=O)N[C@H](C(=O)N[C@H](C(=O)N[C@@H](CC(C)C)C(=O)N[C@@H](CC(=O)O)C(=O)N[C@@H](Cc1ccccc1)C(=O)N[C@@H](CC(C)C)C(=O)N(C)[C@@H](Cc1ccccc1)C(=O)O)[C@@H](C)CC)[C@@H](C)CC` (H-EMRISRIILDFL[NMeF]-OH), the outcome in data set [1] was inactive. Also, in data set [2], the inhibition entry is “inactive”. Moreover, it took 27 nM to reach a half-maximal effect in data set [3] (EC50). Further, the solubility result in data set [4] was “Insoluble”. Also, the Activity in data set [5] was greater than 75%.
`CC[C@H](C)[C@H](NC(=O)[C@H](CCCNC(=N)N)NC(=O)[C@H](CCSC)NC(=O)[C@@H](N)CCC(=O)O)C(=O)N[C@@H](CO)C(=O)N[C@@H](CCCNC(=N)N)C(=O)N[C@H](C(=O)N[C@H](C(=O)N[C@@H](CC(C)C)C(=O)N[C@@H](CC(=O)O)C(=O)N[C@@H](Cc1ccccc1)C(=O)N(C)[C@@H](CC(C)C)C(=O)N[C@@H](Cc1ccccc1)C(=O)O)[C@@H](C)CC)[C@@H](C)CC` (H-EMRISRIILDF[NMeL]F-OH): the result in data set [1] and in data set [5] was inactive. Besides, the inhibition result in data set [2] was “inactive”. The solubility entry in data set [4] is “Insoluble”.
Consider `CC[C@H](C)[C@H](NC(=O)[C@H](CCCNC(=N)N)NC(=O)[C@H](CCSC)NC(=O)[C@@H](N)CCC(=O)O)C(=O)N[C@@H](CO)C(=O)N[C@@H](CCCNC(=N)N)C(=O)N[C@H](C(=O)N[C@H](C(=O)N[C@@H](CC(C)C)C(=O)N[C@@H](CC(=O)O)C(=O)N(C)[C@@H](Cc1ccccc1)C(=O)N[C@@H](CC(C)C)C(=O)N[C@@H](Cc1ccccc1)C(=O)O)[C@@H](C)CC)[C@@H](C)CC` (H-EMRISRIILD[NMeF]LF-OH), for which the outcome in data set [1] and in data set [5] was inactive. In data set [2], the inhibition result is “inactive”. Besides, the solubility entry in data set [4] was “Insoluble”.
With `CC[C@H](C)[C@H](NC(=O)[C@H](CCCNC(=N)N)NC(=O)[C@H](CCSC)NC(=O)[C@@H](N)CCC(=O)O)C(=O)N[C@@H](CO)C(=O)N[C@@H](CCCNC(=N)N)C(=O)N[C@H](C(=O)N[C@H](C(=O)N[C@@H](CC(C)C)C(=O)N(C)[C@@H](CC(=O)O)C(=O)N[C@@H](Cc1ccccc1)C(=O)N[C@@H](CC(C)C)C(=O)N[C@@H](Cc1ccccc1)C(=O)O)[C@@H](C)CC)[C@@H](C)CC` (H-EMRISRIIL[NMeD]FLF-OH), in data set [1], the result was inactive. The inhibition entry in data set [2] is “inactive”. Further, the EC50 (as a rule, the concentration needed to bring the measured effect to its halfway point) in data set [3] was 340 nM. Besides, the solubility result in data set [4] is recorded as “Insoluble”. The molecule further returned an Activity in data set [5] greater than 75%.
Regarding `CC[C@H](C)[C@H](NC(=O)[C@H](CCCNC(=N)N)NC(=O)[C@H](CCSC)NC(=O)[C@@H](N)CCC(=O)O)C(=O)N[C@@H](CO)C(=O)N[C@@H](CCCNC(=N)N)C(=O)N[C@H](C(=O)N[C@H](C(=O)N(C)[C@@H](CC(C)C)C(=O)N[C@@H](CC(=O)O)C(=O)N[C@@H](Cc1ccccc1)C(=O)N[C@@H](CC(C)C)C(=O)N[C@@H](Cc1ccccc1)C(=O)O)[C@@H](C)CC)[C@@H](C)CC` (H-EMRISRII[NMeL]DFLF-OH), the outcome in data set [1] and in data set [5] was inactive. In data set [2], the inhibition entry was “inactive”. Further, the solubility result in data set [4] is recorded as “Insoluble”.
For `CC[C@H](C)[C@H](NC(=O)[C@H](CCCNC(=N)N)NC(=O)[C@H](CCSC)NC(=O)[C@@H](N)CCC(=O)O)C(=O)N[C@@H](CO)C(=O)N[C@@H](CCCNC(=N)N)C(=O)N[C@H](C(=O)N(C)[C@H](C(=O)N[C@@H](CC(C)C)C(=O)N[C@@H](CC(=O)O)C(=O)N[C@@H](Cc1ccccc1)C(=O)N[C@@H](CC(C)C)C(=O)N[C@@H](Cc1ccccc1)C(=O)O)[C@@H](C)CC)[C@@H](C)CC` (H-EMRISRI[NMeI]LDFLF-OH), the result in data set [1] and in data set [5] was inactive. For the same molecule, the inhibition result in data set [2] was “inactive”. Moreover, the solubility result in data set [4] was “Insoluble”.
For `CC[C@H](C)[C@H](NC(=O)[C@H](CCCNC(=N)N)NC(=O)[C@H](CCSC)NC(=O)[C@@H](N)CCC(=O)O)C(=O)N[C@@H](CO)C(=O)N[C@@H](CCCNC(=N)N)C(=O)N(C)[C@H](C(=O)N[C@H](C(=O)N[C@@H](CC(C)C)C(=O)N[C@@H](CC(=O)O)C(=O)N[C@@H](Cc1ccccc1)C(=O)N[C@@H](CC(C)C)C(=O)N[C@@H](Cc1ccccc1)C(=O)O)[C@@H](C)CC)[C@@H](C)CC` (H-EMRISR[NMeI]ILDFLF-OH), in data set [1], the outcome was inactive. Moreover, the inhibition entry in data set [2] was “inactive”. The same molecule returned an EC50 in data set [3] greater than 1000 nM. Further, the solubility entry in data set [4] was “Insoluble”. The same molecule returned an Activity in data set [5] greater than 75%.
`CC[C@H](C)[C@@H](C(=O)N[C@@H](CC(C)C)C(=O)N[C@@H](CCC(N)=O)C(=O)N[C@@H](CCCNC(=N)N)C(=O)O)N(C)C(=O)[C@H](Cc1ccccc1)NC(=O)[C@H](CC(=O)O)NC(=O)[C@H](CCCNC(=N)N)NC(=O)[C@H](Cc1ccccc1)NC(=O)[C@H](Cc1ccccc1)NC(=O)[C@H](CCCCN)NC(=O)[C@H](CO)NC(=O)[C@H](CC(C)C)NC(=O)[C@H](CCCNC(=N)N)NC(=O)[C@H](CCSC)NC(=O)[C@@H](N)CCC(=O)O` (H-EMRLSKFFRDF[NMeI]LQR-OH): the outcome in data set [1] and in data set [5] was inactive.
In the case of `CC[C@H](C)[C@H](NC(=O)[C@H](Cc1ccccc1)N(C)C(=O)[C@H](CC(=O)O)NC(=O)[C@H](CCCNC(=N)N)NC(=O)[C@H](Cc1ccccc1)NC(=O)[C@H](Cc1ccccc1)NC(=O)[C@H](CCCCN)NC(=O)[C@H](CO)NC(=O)[C@H](CC(C)C)NC(=O)[C@H](CCCNC(=N)N)NC(=O)[C@H](CCSC)NC(=O)[C@@H](N)CCC(=O)O)C(=O)N[C@@H](CC(C)C)C(=O)N[C@@H](CCC(N)=O)C(=O)N[C@@H](CCCNC(=N)N)C(=O)O` (H-EMRLSKFFRD[NMeF]ILQR-OH), in data set [1], the outcome was inactive. For the same molecule, in data set [3], the concentration for a half-maximal effect (EC50) was greater than 1000 nM. In data set [5], the Activity is greater than 75%.
Turning to `CC[C@H](C)[C@H](NC(=O)[C@H](Cc1ccccc1)NC(=O)[C@H](CC(=O)O)NC(=O)[C@H](CCCNC(=N)N)N(C)C(=O)[C@H](Cc1ccccc1)NC(=O)[C@H](Cc1ccccc1)NC(=O)[C@H](CCCCN)NC(=O)[C@H](CO)NC(=O)[C@H](CC(C)C)NC(=O)[C@H](CCCNC(=N)N)NC(=O)[C@H](CCSC)NC(=O)[C@@H](N)CCC(=O)O)C(=O)N[C@@H](CC(C)C)C(=O)N[C@@H](CCC(N)=O)C(=O)N[C@@H](CCCNC(=N)N)C(=O)O` (H-EMRLSKFF[NMeR]DFILQR-OH), the outcome in data set [1] and in data set [5] was inactive.
For `CC[C@H](C)[C@H](NC(=O)[C@H](CCCNC(=N)N)NC(=O)[C@H](CO)NC(=O)[C@@H](NC(=O)[C@H](CCCNC(=N)N)N(C)C(=O)[C@H](CCSC)NC(=O)[C@@H](N)CCC(=O)O)[C@@H](C)CC)C(=O)N[C@H](C(=O)N[C@@H](CC(C)C)C(=O)N[C@@H](CC(=O)O)C(=O)N[C@@H](Cc1ccccc1)C(=O)N[C@@H](CC(C)C)C(=O)N[C@@H](Cc1ccccc1)C(=O)O)[C@@H](C)CC` (H-EM[NMeR]ISRIILDFLF-OH), the outcome in data set [1] and in data set [5] was inactive. Moreover, the inhibition entry in data set [2] is “inactive”. Besides, the solubility entry in data set [4] is on record as “Insoluble”.
As for `CC[C@H](C)[C@H](NC(=O)[C@H](Cc1ccccc1)NC(=O)[C@H](CC(=O)O)NC(=O)[C@H](CCCNC(=N)N)NC(=O)[C@H](Cc1ccccc1)NC(=O)[C@H](Cc1ccccc1)NC(=O)[C@H](CCCCN)NC(=O)[C@H](CO)NC(=O)[C@H](CC(C)C)NC(=O)[C@H](CCCNC(=N)N)N(C)C(=O)[C@H](CCSC)NC(=O)[C@@H](N)CCC(=O)O)C(=O)N[C@@H](CC(C)C)C(=O)N[C@@H](CCC(N)=O)C(=O)N[C@@H](CCCNC(=N)N)C(=O)O` (H-EM[NMeR]LSKFFRDFILQR-OH), the outcome in data set [1] and in data set [5] was inactive.
As for `CC[C@H](C)[C@H](NC(=O)[C@H](Cc1ccccc1)NC(=O)[C@H](CC(=O)O)NC(=O)[C@H](CCCNC(=N)N)NC(=O)[C@H](Cc1ccccc1)NC(=O)[C@H](Cc1ccccc1)NC(=O)[C@H](CCCCN)NC(=O)[C@H](CO)NC(=O)[C@H](CC(C)C)NC(=O)[C@H](CCCNC(=N)N)NC(=O)[C@H](CCSC)N(C)C(=O)[C@@H](N)CCC(=O)O)C(=O)N[C@@H](CC(C)C)C(=O)N[C@@H](CCC(N)=O)C(=O)N[C@@H](CCCNC(=N)N)C(=O)O` (H-E[NMeM]RLSKFFRDFILQR-OH), the result in data set [1] and in data set [5] was inactive.
As for `CC[C@H](C)[C@H](NC(=O)[C@H](Cc1ccccc1)NC(=O)[C@H](CC(=O)O)NC(=O)[C@H](CCCNC(=N)N)NC(=O)[C@H](Cc1ccccc1)NC(=O)[C@H](Cc1ccccc1)NC(=O)[C@H](CCCCN)NC(=O)[C@H](CO)NC(=O)[C@H](CC(C)C)NC(=O)[C@H](CCCNC(=N)N)NC(=O)[C@H](CCSC)NC(=O)[C@H](CCC(=O)O)NC)C(=O)N[C@@H](CC(C)C)C(=O)N[C@@H](CCC(N)=O)C(=O)N[C@@H](CCCNC(=N)N)C(=O)O` (H-[NMeE]MRLSKFFRDFILQR-OH), the outcome in data set [1] and in data set [5] was inactive.
H-EMRISRIILDFLF-OH displayed an EC50 in data set [3] of 78 nM.
Same read-out and setting: then H-EMRISRIILDFLFLRKK-OH, with 51 nM.
